# Data from ChEMBL document CHEMBL1671657, “MurF inhibitors with antibacterial activity: effect on muropeptide levels” (Antimicrob Agents Chemother, 2009).
# The source made the active and inactive calls. The rule behind the calls is not given here.
# Legend:
# Escherichia coli [1] = test: Inhibition of LPS-deficient Escherichia coli OC2530 MurF assessed as UDP-MurNAc-pentapeptide product level at MIC by HPLC (reference value: 1 fold of control)
# Escherichia coli [2] = test: Antimicrobial activity against LPS-deffective Escherichia coli OC2530 assessed as cell aggregation at 0.5 times MIC by TEM relative to untreated control; type: functional, organism-based
# How it was run: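 At 5 h, cells were fixed in 1% glutaraldehyde (final) for 1 h at room temperature, pelleted, and resuspended in PBS. They were negatively stained with 1% ammonium molybdate and imaged by TEM at ×15,000.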
# Escherichia coli [3] = test: Inhibition of LPS-deficient Escherichia coli OC2530 MurF assessed as UDP-MurNAc-tripeptide substrate level at 4 times MIC by HPLC (reference value: 1 mAU)
# Escherichia coli [4] = test: Inhibition of LPS-deficient Escherichia coli OC2530 MurF assessed as UDP-MurNAc-tripeptide substrate level at MIC by HPLC (reference value: 1 fold of control)
# Staphylococcus aureus [5] = test: Antimicrobial activity against methicillin-resistant Staphylococcus aureus OC2878 by broth microdilution method; type: functional
# How it was run: (§1)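 CLSI broth microdilution MIC; strains from the sponsor's in-house collection.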
# Staphylococcus aureus [6] = test: Antimicrobial activity against Staphylococcus aureus OC4172 by broth microdilution method; type: functional
# How it was run: (§2)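 MICs by CLSI broth microdilution. Where polymyxin B nonapeptide was included, it was present at 2 μg/ml alongside the test compound.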
# Escherichia coli [7] = test: Antimicrobial activity against LPS-deffective Escherichia coli OC2530 at 0.5 times MIC after 4 hrs by light microscopy relative to control; type: functional, organism-based
# How it was run: (§3)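 Cells were fixed on a glass slide under a coverslip and viewed by light microscopy at ×100/×1.25 oil immersion. Representative images were taken.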
# Enterococcus faecium [8] = test: Antimicrobial activity against Enterococcus faecium OC3312 by broth microdilution method in presence of polymyxin B nonapeptide; type: functional
# How it was run: as §2
# Escherichia coli [9] = test: Inhibition of LPS-deficient Escherichia coli OC2530 MurF assessed as UDP-MurNAc-tripeptide substrate level at 2 times MIC by HPLC (reference value: 1 mAU)
# Escherichia coli [10] = test: Antimicrobial activity against Escherichia coli ATCC 25922 by broth microdilution method; type: functional
# How it was run: as §2
# Escherichia coli [11] = test: Inhibition of LPS-deficient Escherichia coli OC2530 MurF assessed as UDP-MurNAc-pentapeptide product level at 0.5 times MIC by HPLC (reference value: 1 mAU)
# Staphylococcus aureus [12] = test: Antimicrobial activity against methicillin-resistant Staphylococcus aureus OC3726 by broth microdilution method in presence of polymyxin B nonapeptide; type: functional
# How it was run: (§4)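 CLSI broth microdilution MIC run in the presence of polymyxin B nonapeptide (PMBN) at 2 μg/ml as a permeabilizer.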
# Enterococcus faecalis [13] = test: Antimicrobial activity against Enterococcus faecalis ATCC 29212 by broth microdilution method; type: functional
# How it was run: as §2
# Escherichia coli [14] = test: Antimicrobial activity against Escherichia coli OC2605 by broth microdilution method in presence of polymyxin B nonapeptide; type: functional
# How it was run: as §2
# Escherichia coli [15] = test: Inhibition of LPS-deficient Escherichia coli OC2530 MurF harboring pASK plasmid assessed as UDP-MurNAc-tripeptide substrate level at 2 times MIC by HPLC (reference value: 63 +/- 4 mAU)
# How it was run: (§5)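 Compound added at 2× MIC from 500× stock (DMSO control). After 30 min, muropeptides extracted and quantified by HPLC peak area (mAU); representative of two independent experiments.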
# Escherichia coli [16] = test: Inhibition of LPS-deficient Escherichia coli OC2530 MurF assessed as UDP-MurNAc-tripeptide substrate level at 0.5 times MIC by HPLC (reference value: 1 mAU)
# Escherichia coli [17] = test: Antimicrobial activity against LPS-deffective Escherichia coli OC2530 by broth microdilution method; type: functional
# How it was run: as §2
# Escherichia coli [18] = test: Antimicrobial activity against LPS-deffective Escherichia coli OC2530 assessed as cell aggregation at 0.5 times MIC by light microscopy relative to untreated control; type: functional, organism-based
# How it was run: as §3
# Escherichia coli [19] = test: Antimicrobial activity against LPS-deffective Escherichia coli OC2530 assessed as cell lysis at 2 times MIC by light microscopy; type: functional, organism-based
# How it was run: as §3
# Escherichia coli [20] = test: Antimicrobial activity against Escherichia coli OC2605 by broth microdilution method; type: functional
# How it was run: as §1
# Staphylococcus aureus [21] = test: Antimicrobial activity against methicillin-resistant Staphylococcus aureus OC3726 by broth microdilution method; type: functional
# How it was run: as §1
# Staphylococcus aureus [22] = test: Antimicrobial activity against Staphylococcus aureus OC4172 by broth microdilution method in presence of polymyxin B nonapeptide; type: functional
# How it was run: as §2
# Escherichia coli [23] = test: Antimicrobial activity against LPS-deffective Escherichia coli OC2530 by broth microdilution method in presence of polymyxin B nonapeptide; type: functional
# How it was run: as §2
# Escherichia coli [24] = test: Antimicrobial activity against LPS-deffective Escherichia coli OC2530 harboring pASK plasmid by broth microdilution method in presence of chloramphenicol; type: functional
# How it was run: (§6)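 CLSI broth microdilution MIC for OC2530 carrying plasmid (empty pASK or pMurF). Medium contained chloramphenicol 3 μg/ml to keep the plasmid and AHT 100 ng/ml to induce MurF expression.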
# Escherichia coli [25] = test: Antimicrobial activity against LPS-deffective Escherichia coli OC2530 assessed as log reduction in bacterial count at 2 times MIC after 30 mins relative to control; type: functional
# Escherichia coli [26] = test: Bactericidal activity against LPS-deffective Escherichia coli OC2530 assessed as log reduction in bacterial count at =>2 times MIC after 3 hrs relative to control; type: functional
# Escherichia coli [27] = test: Inhibition of LPS-deficient Escherichia coli OC2530 MurF assessed as UDP-MurNAc-pentapeptide product level at 4 times MIC by HPLC (reference value: 1 mAU)
# Staphylococcus aureus [28] = test: Antimicrobial activity against Staphylococcus aureus ATCC 29213 by broth microdilution method; type: functional
# How it was run: as §2
# Escherichia coli [29] = test: Antimicrobial activity against LPS-deffective Escherichia coli OC2530 at MIC after 3 hrs relative to untreated control; type: functional
# Escherichia coli [30] = test: Bactericidal activity against LPS-deffective Escherichia coli OC2530 assessed as log reduction in bacterial count at 2 times MIC after 3 hrs relative to control; type: functional
# Escherichia coli [31] = test: Antimicrobial activity against LPS-deffective Escherichia coli OC2530 at 0.5 times MIC after 30 mins relative to control; type: functional, organism-based
# Escherichia coli [32] = test: Inhibition of LPS-deficient Escherichia coli OC2530 MurF assessed as UDP-MurNAc-pentapeptide product level at 2 times MIC by HPLC (reference value: 1 mAU)
# Enterococcus faecalis [33] = test: Antimicrobial activity against Enterococcus faecalis ATCC 29212 by broth microdilution method in presence of polymyxin B nonapeptide; type: functional
# How it was run: as §2
# Escherichia coli [34] = test: Antimicrobial activity against Escherichia coli ATCC 25922 by broth microdilution method in presence of polymyxin B nonapeptide; type: functional
# How it was run: as §2
# Staphylococcus aureus [35] = test: Antimicrobial activity against Staphylococcus aureus ATCC 29213 by broth microdilution method in presence of polymyxin B nonapeptide; type: functional
# How it was run: as §2
# Escherichia coli [36] = test: Antimicrobial activity against LPS-deffective Escherichia coli OC2530 assessed as log reduction in bacterial count at 4 times MIC after 30 mins relative to control; type: functional
# Escherichia coli [37] = test: Antimicrobial activity against Escherichia coli OC9040 by broth microdilution method; type: functional
# How it was run: as §2
# [38] = Inhibition of Escherichia coli MurF
# Enterococcus faecium [39] = test: Antimicrobial activity against Enterococcus faecium OC3312 by broth microdilution method; type: functional
# How it was run: as §2
# Escherichia coli [40] = test: Antimicrobial activity against LPS-deffective Escherichia coli OC2530 assessed as cell lysis at 4 times MIC by light microscopy; type: functional, organism-based
# How it was run: as §3
# Escherichia coli [41] = test: Antimicrobial activity against LPS-deffective Escherichia coli OC2530 assessed as growth inhibition at MIC by light microscopy; type: functional, organism-based
# Escherichia coli [42] = test: Antimicrobial activity against LPS-deffective Escherichia coli OC2530 harboring pMurF plasmid by broth microdilution method in presence of chloramphenicol; type: functional
# How it was run: as §6
# Escherichia coli [43] = test: Inhibition of LPS-deficient Escherichia coli OC2530 MurF harboring pMurF plasmid assessed as UDP-MurNAc-tripeptide substrate level at 2 times MIC by HPLC (reference value: 220 +/- 65 mAU)
# How it was run: as §5
# Escherichia coli [44] = test: Inhibition of LPS-deficient Escherichia coli OC2530 MurF harboring pASK plasmid assessed as UDP-MurNAc-pentapeptide product level at 2 times MIC by HPLC (Rvb =880 +/- 17 mAU)
# How it was run: as §5
# Escherichia coli [45] = test: Antimicrobial activity against LPS-deffective Escherichia coli OC2530 at =< MIC after 3 hrs relative to untreated control; type: functional, organism-based
# Escherichia coli [46] = test: Inhibition of LPS-deficient Escherichia coli OC2530 MurF harboring pMurF plasmid assessed as UDP-MurNAc-pentapeptide product level at 2 times MIC by HPLC (reference value: 2674 +/- 696 mAU)
# How it was run: as §5
# Escherichia coli [47] = test: Antimicrobial activity against Escherichia coli OC9040 by broth microdilution method in presence of polymyxin B nonapeptide; type: functional
# How it was run: as §2
# Staphylococcus aureus [48] = test: Antimicrobial activity against methicillin-resistant Staphylococcus aureus OC2878 by broth microdilution method in presence of polymyxin B nonapeptide; type: functional
# How it was run: as §4
# Escherichia coli [49] = test: Antimicrobial activity against LPS-deffective Escherichia coli OC2530 at MIC after 30 mins relative to control; type: functional, organism-based
# Escherichia coli [50] = test: Antimicrobial activity against LPS-deffective Escherichia coli OC2530 at 0.5 times MIC by light microscopy relative to control; type: functional, organism-based
# How it was run: as §3
compound,measurement,setting,value
COc1ccc2nc(OC)c([C@@H](c3ccccc3)[C@](O)(CCN(C)C)c3ccccc3)cc2c1,Activity (fold of control),Escherichia coli [1],1.48
same,Activity,Escherichia coli [2],Active
same,Activity (fold of control),Escherichia coli [3],63
same,Activity (fold of control),Escherichia coli [4],27
same,MIC,Staphylococcus aureus [5],> 32 µg/mL
same,MIC,Staphylococcus aureus [6],> 32 µg/mL
same,Activity,Escherichia coli [7],Active
same,MIC,Enterococcus faecium [8],> 32 µg/mL
same,Activity (fold of control),Escherichia coli [9],89
same,MIC,Escherichia coli [10],> 32 µg/mL
same,Activity (fold of control),Escherichia coli [11],1.62
same,MIC,Staphylococcus aureus [12],> 32 µg/mL
same,MIC,Enterococcus faecalis [13],> 32 µg/mL
same,MIC,Escherichia coli [14],4 µg/mL
same,Activity,Escherichia coli [15],1200 mAU
same,Activity (fold of control),Escherichia coli [16],6
same,MIC,Escherichia coli [17],8 µg/mL
same,Activity,Escherichia coli [18],Active
same,Activity,Escherichia coli [19],Active
same,MIC,Escherichia coli [20],> 32 µg/mL
same,MIC,Staphylococcus aureus [21],> 32 µg/mL
same,MIC,Staphylococcus aureus [22],> 32 µg/mL
same,MIC,Escherichia coli [23],2 µg/mL
same,MIC,Escherichia coli [24],16 µg/mL
same,FC,Escherichia coli [25],1
same,FC,Escherichia coli [26],5
same,Activity (fold of control),Escherichia coli [27],0.15
same,MIC,Staphylococcus aureus [28],> 32 µg/mL
same,fold change (FC),Escherichia coli [29],0.3
same,FC,Escherichia coli [30],5
same,Activity,Escherichia coli [31],Active
same,Activity (fold of control),Escherichia coli [32],0.33
same,MIC,Enterococcus faecalis [33],> 32 µg/mL
same,MIC,Escherichia coli [34],8 µg/mL
same,MIC,Staphylococcus aureus [35],> 32 µg/mL
same,FC,Escherichia coli [36],2
same,MIC,Escherichia coli [37],> 32 µg/mL
same,IC50,[38],24 µM
same,MIC,Enterococcus faecium [39],> 32 µg/mL
same,Activity,Escherichia coli [40],Active
same,Activity,Escherichia coli [41],Active
same,MIC,Escherichia coli [42],16 µg/mL
same,Activity,Escherichia coli [43],933 mAU
same,Activity,Escherichia coli [44],213 mAU
same,Activity,Escherichia coli [45],inactive
same,Activity,Escherichia coli [46],351 mAU
same,MIC,Escherichia coli [47],8 µg/mL
same,MIC,Staphylococcus aureus [48],> 32 µg/mL
same,Activity,Escherichia coli [49],Active
same,Activity,Escherichia coli [50],inactive
